Results published in ChEMBL document CHEMBL1833877, “Antinociceptive properties of bergenin” (J Nat Prod, 2011).

Key:
Mus musculus [1] = test: Neurotoxicity in mouse assessed as effect on motor coordination by measuring reduced latency at 10 mg/kg, ip after 40 mins by rotarod test; format: toxicity, organism-based; set-up: dose 10 mg/kg, route intraperitoneal; details: in vivo
In short: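 Rotarod: a 3 cm bar split into five compartments, turning at a constant 5 rpm. Male mice were placed on the rod 40 min after ip dosing (vehicle 2% DMSO in saline), and time on the rod was recorded up to 120 s. Result is mean time per group; n = 6, one-way ANOVA with Tukey's test.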

Mus musculus [2] = test: Neurotoxicity in mouse assessed as effect on motor coordination at 10 mg/kg, ip after 40 mins by open field test; format: toxicity, organism-based; set-up: dose 10 mg/kg, route intraperitoneal; details: in vivo
In short: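 Male mice were dosed ip (vehicle 2% DMSO in saline). 40 min later each was placed alone in a 40 × 60 × 50 cm wooden box with the floor divided into 12 squares. Squares crossed with all four paws were counted over 3 min. n = 6 mice per group, means ± SEM, one-way ANOVA with Tukey's test.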

CN1C(=O)CN=C(c2ccccc2)c2cc(Cl)ccc21 [DIAZEPAM] was tested, and the Activity (Mus musculus [1]) was “Toxic” and the Activity (Mus musculus [2]) was “Toxic”.
